This is an account of results in PubChem BioAssay.

The nature of experiment [1]: S. cerevisiae growth inhibition in permissive medium (OD615), pilot counter-assay for S. cerevisiae lifespan shortening project, permissive growth control (AID 705;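 active means growth inhibition above 25% in both replicates, a cutoff set 3 SD above the mean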). Conditions: OD615, 24 h, at 10 µM, stronger effect = higher value. The method, boiled down:
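System – S. cerevisiae with engineered DeaD lifespan system · Buffer or medium – SC raffinose/galactose permissive medium · Schedule – cells pre-grown 4 h, then 24 h compound exposure, 30 °C humidified · Technique – culture turbidity as optical density at 615 nm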

Experiment [2] can be described thus: S. cerevisiae growth inhibition in restrictive medium, OD615, pilot screen, restrictive growth control, yeast lifespan reduction project (AID 706;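 active means growth inhibition above a set limit, 3 SD over mean compound inhibition, in both replicates, cut at about 43% in these data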;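 further: modified DeaD lifespan yeast strain shifted to restrictive glucose medium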). As to conditions: OD615, 48 h, at 10 µM, stronger effect = higher value. The method, boiled down: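 Material: engineered S. cerevisiae DeaD strain / Medium: glucose-based CSMM-D restrictive medium / Compound: single dose of 10 µM compound final, 0.25% DMSO / Timing: 4 h pre-incubation, 48 h exposure at 30 °C / Technique: OD615 absorbance reading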

Experiment [3] in a line: doxorubicin toxicity protection in MRP-1 cells – H69AR cells, CellTiter-Glo, duplicate, MRP-1 activator project, pilot screen (AID 807;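 active means viability increase at or above a cutoff of the median across tested compounds plus 3 SD, cut at about 8.5% in these data, passing the limit was not always enough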;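 further: compound pretreatment 18-22 h then 72 h combined with doxorubicin; 0% = doxorubicin alone and 100% = vehicle without doxorubicin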). As to conditions: H69AR viability with doxorubicin, CellTiter-Glo luminescence; at 10 µM; stronger effect = higher value.
A short description of experiment [4]: viability of HCT116 without oncogenic beta-catenin – human colon tumor cells, pilot screen (AID 823;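 active means cell viability at or below a set limit in both duplicate runs, the limit being the all-compound median minus 4 SD, cut at about 23% in these data, passing the limit was not always enough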;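 further: 0% = wells killed by 20 µM Hyamine and 100% = untreated DMSO cell wells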). Conditions: HCT116 beta-catenin knockout viability, CellTiter-Glo, 60 h; at 10 µM; stronger effect = lower value.
A short description of experiment [5]: viability of PTEN-null HCT116 cells – cell-based, HCT116 clonal line, CellTiter-Glo, pilot screen (AID 824).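 Further: 0% = 20 µM Hyamine control and 100% = vehicle cell control.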 As to conditions: HCT116 PTEN-deleted viability, 60 h, at 10 µM, stronger effect = lower value.
A short description of experiment [6]: RAM pathway blockade in budding yeast – dse1pr::URA3 reporter, 5-FOA selection, pilot screen (AID 869;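 active means inhibition over a set limit, the all-compound mean plus 3 SD, in both replicate runs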;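 further: 0% = DMSO wells with no growth and 100% = 10 µM 1-NA-PP1 with full growth; RAM network block rescues cells from 5-FOA so hits raise OD615 growth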). As to conditions: S. cerevisiae dse1pr::URA3 5-FOA growth, OD615, 2 d; at 10 µM; stronger effect = higher value; strain carries analog-sensitive mutant Cbk1 kinase.
Experiment [7] is described as follows: RAM signaling pathway blockade in yeast – S. cerevisiae, Pdr1DBD-CYC8 efflux-inhibited sensitized strain, primary screen (AID 1298;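 active means RAM network inhibition above 8.4% in each of two replicates, 3 SD over the compound average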;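 further: 0% = DMSO untreated cells without growth and 100% = 10 µM 1-NA-PP1 full growth; higher means more yeast growth rescued from 5-FOA killing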). Conditions: S. cerevisiae cbk1-as DSE1-URA3 strain, 5-FOA growth OD615, 2 d; at 50 µM; stronger effect = higher value.

Values without a mark were called inactive. Inconclusive results are not listed. Active and inactive are the calls of the source.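 How the source made its calls, unless noted: active means viability at or below 27.92% in each of two runs, the all-compound median minus 4 SD; inconclusive means no clear call, values can overlap the other calls; inactive means the rest.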

Turning to `Cc1nc2ccc(NC(=O)c3ccc(S(=O)(=O)N4CCOCC4)cc3)cc2s1`, the growth inhibition in experiment [1] was -2.22%; in experiment [2], -2.84%. In addition, in experiment [3], the viability increase is 0.28%. For the same molecule, the viability is 95.3% in experiment [4] and 93.8% in experiment [5]. Further, the inhibition in experiment [6] is 3.07%. Moreover, in experiment [7], the RAM network inhibition was 4.83%.
Take `O=C(Cn1cnc2c(nnn2-c2ccccc2)c1=O)N1CCCc2ccccc21`: the growth inhibition in experiment [1] was -10%; in experiment [2], -10.4%. Moreover, in experiment [3], the viability increase was 0.06%. For the same molecule, the viability in experiment [4] and in experiment [5] was 101% in each case. Moreover, in experiment [6], the inhibition is 1.55%. Further, the RAM network inhibition in experiment [7] was 5.32%.
For the molecule `CCOC(=O)COC(=O)c1ccc(O)cc1`, the growth inhibition in experiment [1] is -4.13%; in experiment [2], -13.5%. In experiment [3], the viability increase is -0.28%. The viability in experiment [4] was 93%; in experiment [5], 97.8%. For the same molecule, in experiment [6], the inhibition is 1.47%. In addition, in experiment [7], the RAM network inhibition was 0.37%.
`COc1cccc(-c2nnc3n2N=C(C(C)(C)C)CS3)c1`: the growth inhibition in experiment [1] is -5.97%; in experiment [2], -16.3%. In addition, the viability increase in experiment [3] is -4.18%. Also, the viability in experiment [4] is 5.81% (active); in experiment [5] it was 5.52% (active). Further, the inhibition in experiment [6] was 0.79%. In experiment [7], the RAM network inhibition is 2.49%.
Turning to `CCOc1ccc(OCC)c(S(=O)(=O)NCc2ccc3c(c2)OCO3)c1`, the results for the growth inhibition in experiment [1] and in experiment [2] were -9.29% and -2.62%, respectively. Also, the viability increase in experiment [3] was -2.97%. The viability is 95.1% in experiment [4] and 96.5% in experiment [5]. In addition, the inhibition in experiment [6] is 1.52%. In experiment [7], the RAM network inhibition was 5.31%.
Take `CCCc1cc(C(=O)N2CCN(C(c3ccccc3)c3ccccc3)CC2)no1`: the growth inhibition in experiment [1] was -10.9%; in experiment [2], -6.91%. In experiment [3], the viability increase was 4.46%. Besides, the viability in experiment [4] was 98.7%; in experiment [5], 90.9%. Also, the inhibition in experiment [6] is 0.485%. The RAM network inhibition in experiment [7] was 5.99%.
Take `CC1(C)SCC2C(=O)N3C(CSC3(C)C)C(=O)N21` (stereo unspecified): the growth inhibition is 2.82% in experiment [1] and -6.7% in experiment [2]. Further, the viability increase in experiment [3] was 0.02%. The viability was 107% in experiment [4] and 96.2% in experiment [5]. The inhibition in experiment [6] was 1.5%. For the same molecule, the RAM network inhibition in experiment [7] was 4.22%.
Consider `Cc1cc(N)n2ncc(-c3cccc(Br)c3)c2n1`, for which the growth inhibition in experiment [1] is 2.1%; in experiment [2], -6.45%. The viability increase in experiment [3] is -6.91%. Moreover, the viability in experiment [4] was 75.4%; in experiment [5], 71.8%. The inhibition in experiment [6] is 0.315%. Besides, the RAM network inhibition in experiment [7] is 1.65%.
In the case of `CCCN(CCC)S(=O)(=O)c1ccc(C(=O)NCc2ccc3c(c2)OCO3)cc1`, the results for the growth inhibition in experiment [1] and in experiment [2] were -12.9% and -18.8%, respectively. Moreover, the viability increase in experiment [3] is -3.62%. In addition, the viability is 94.5% in experiment [4] and 80.3% in experiment [5]. In addition, the inhibition in experiment [6] was 2.21%. Further, the RAM network inhibition in experiment [7] was 4.05%.
As for `COc1ccc(S(=O)(=O)Cc2ccc(C(=O)N3CCN(C(=O)c4ccco4)CC3)o2)cc1`, the growth inhibition in experiment [1] is 0.785%; in experiment [2] it was 1.27%. Besides, the viability increase in experiment [3] was -2.09%. In addition, the figures for the viability in experiment [4] and in experiment [5] were 92.8% and 100%, respectively. In addition, the inhibition in experiment [6] is 2.06%. For the same molecule, the RAM network inhibition in experiment [7] was 3.94%.
Turning to `COc1ccc2c(c1)[nH]c1c(N3CCN(Cc4ccc5c(c4)OCO5)CC3)ncnc12`, the values for the growth inhibition in experiment [1] and in experiment [2] were -15.7% and -18.4%, respectively. Besides, the viability increase in experiment [3] was -5.9%. Moreover, the viability in experiment [4] is 11.9% (active); in experiment [5], 23.1% (active). The inhibition in experiment [6] is 2.08%. Besides, in experiment [7], the RAM network inhibition was 5.66%.
Regarding `CC(C)CC(=O)Nc1ccc(C(=O)COc2ccc(-c3nnco3)cc2)cc1`, the growth inhibition in experiment [1] was -0.165%; in experiment [2], -0.795%. In addition, the viability increase in experiment [3] was 0.84%. In addition, the viability in experiment [4] was 88%; in experiment [5], 87%. Besides, in experiment [6], the inhibition was 0.965%. In addition, the RAM network inhibition in experiment [7] was 2.46%.
For the molecule `COc1ccc(CC(=O)N2CC3(C)CC2CC(C)(C)C3)cc1OC` (stereo unspecified), the growth inhibition in experiment [1] was -8.12%; in experiment [2] it was -2.29%. For the same molecule, the viability increase in experiment [3] is -2.91%. In addition, the viability in experiment [4] was 92.7%; in experiment [5] it was 88.2%. Further, the inhibition in experiment [6] is 2.62%. The RAM network inhibition in experiment [7] is 6.83%.
For `CCCCOC(=O)Nc1ccc(N2CCOCC2)cc1`, the growth inhibition in experiment [1] is -0.54%; in experiment [2], 2.39%. Moreover, in experiment [3], the viability increase is -0.38%. The viability was 98.2% in experiment [4] and 102% in experiment [5]. For the same molecule, the inhibition in experiment [6] is 1.28%. In addition, in experiment [7], the RAM network inhibition was 4.87%.
As for `CC(=O)N1CCc2c(sc(NC(=O)C3CC3)c2-c2nc3ccccc3s2)C1`, the growth inhibition was 0.95% in experiment [1] and -2.89% in experiment [2]. The viability increase in experiment [3] is -3.03%. Further, the values for the viability in experiment [4] and in experiment [5] were 65.4% and 63.4%, respectively. Further, the inhibition in experiment [6] was 1.99%. Besides, the RAM network inhibition in experiment [7] is 4.93%.
With `O=C(O)CCC(=O)N1CCc2cc(S(=O)(=O)N3CCN(c4ccc(F)cc4)CC3)ccc21`, the growth inhibition in experiment [1] was -4.08%; in experiment [2] it was 6.97%. Also, the viability increase in experiment [3] was -1.31%. The viability was 97.4% in experiment [4] and 99% in experiment [5]. In addition, in experiment [6], the inhibition was 1.94%. The RAM network inhibition in experiment [7] was 4.17%.
As to `CCC(Sc1ccc2nnc(-c3cccnc3)n2n1)C(=O)O` (stereo unspecified), the growth inhibition in experiment [1] was -18.7%; in experiment [2], -14.8%. Besides, the viability increase in experiment [3] was -0.8%. Moreover, the viability in experiment [4] was 100%; in experiment [5], 95.8%. Moreover, the inhibition in experiment [6] was 2.44%. Besides, in experiment [7], the RAM network inhibition is 6.69%.
`O=C(O)C1C2C=CC3(CN(Cc4ccco4)C(=O)C13)O2` (stereo unspecified): the values for the growth inhibition in experiment [1] and in experiment [2] were -11.7% and 4.86%, respectively. The viability increase in experiment [3] was -0.96%. Moreover, the results for the viability in experiment [4] and in experiment [5] were 112% and 95.6%, respectively. For the same molecule, the inhibition in experiment [6] was 0.815%. For the same molecule, in experiment [7], the RAM network inhibition is -0.52%.
